Measurements gathered from unrelated publications.
Protocols differ between the studies behind these lines. Converted amounts (≈) assume the structure as drawn.
Observed: microbial growth

COC(=O)c1cc(-c2cccc(NC(=O)Nc3cccc(Cl)c3Cl)c2)on1  MIC (Escherichia coli; broth dilution; ATCC25922): > 64 µg/mL
c1ccc(CCOC2CCCc3c2[nH]c2ccccc32)cc1 (centres unmarked)  MIC (Micrococcus luteus; broth dilution; DSM1790): 128 µg/mL (≈ 439 µM)
CN[C@H](CC(C)C)C(=O)N[C@H]1C(=O)N[C@@H](CC(N)=O)C(=O)N[C@H]2C(=O)N[C@H]3C(=O)N[C@H](C(=O)N[C@H](C(=O)O)c4cc(O)cc(O)c4-c4cc3ccc4O)[C@H](O)c3ccc(c(Cl)c3)Oc3cc2cc(c3O[C@@H]2O[C@H](CO)[C@@H](O)[C@H](O)[C@H]2O[C@H]2C[C@](C)(N)[C@H](O)[C@H](C)O2)Oc2ccc(cc2Cl)[C@H]1O  MIC (Lactobacillus acidophilus; agar dilution; 48 h): 2 µg/mL (≈ 1.38 µM)
COc1ccc(-c2nc3ccc(C)cc3[nH]2)cc1OC  MIC (Staphylococcus aureus; broth dilution; ATCC43300 MRSA; drug-resistant strain): 256 µg/mL (≈ 954 µM)
Cc1ccc2[nH]c3c(c2c1)CCCC3NCCc1ccc(O)cc1 (centres unmarked)  MIC (Micrococcus luteus; broth dilution; DSM1790): 8 µg/mL (≈ 25 µM)
CC(C)[C@H](N)C(=O)OCCCCCn1cnc2nc(NCc3ccc(Cl)c(Cl)c3)[nH]c(=O)c21  MIC (Lactobacillus acidophilus; agar dilution; 48 h): 8 µg/mL (≈ 16.1 µM)
COC(=O)c1cc(-c2cccc(NC(=O)Nc3cccc(Br)c3)c2)on1  MIC (Escherichia coli; broth dilution; ATCC25922): > 64 µg/mL
Cc1ccc2nc(-c3ccc4c(c3)OCO4)[nH]c2c1  MIC (Staphylococcus aureus; broth dilution; ATCC43300 MRSA; drug-resistant strain): 512 µg/mL (≈ 2030 µM)
COC(=O)c1cc(-c2cccc(NC(=S)NC3CCCCC3)c2)on1  MIC (Escherichia coli; broth dilution; ATCC25922): > 64 µg/mL
Clc1ccc(-c2nc3ccccc3[nH]2)cc1Cl  MIC (Staphylococcus aureus; broth dilution; ATCC43300 MRSA; drug-resistant strain): 64 µg/mL (≈ 243 µM)
CC1(C)CC[C@]2(C(=O)O)CC[C@]3(C)C(=CC[C@@H]4[C@@]5(C)CC[C@H](O)C(C)(C)[C@@H]5CC[C@]43C)[C@@H]2C1  MIC (Staphylococcus aureus; ATCC29213): 128 µg/mL (≈ 280 µM)
